Measurements from ChEMBL document CHEMBL1124551, “Nucleic acid related compounds. 57. Synthesis, x-ray crystal structure, lipophilic partition properties, and antiretroviral activities of anomeric 3'-azido-2',3'-dideoxy-2,6-diaminopurine ribosides” (J Med Chem, 1989).

How the values were obtained:
[1] = Toxic dose required to cause an alteration of normal C3H cell morphology; type: functional, Mus musculus
Summary of the method: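 C3H cell cultures were exposed to graded compound concentrations and examined by microscope. TD is the dose that alters normal cell morphology.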

[2] = Effective dose required to inhibit MSV-induced transformation in murine C3H cells; type: functional; details: Mus musculus, read-out: ED50 (the source's name)
Summary of the method: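 Confluent mouse embryo C3H monolayers were infected with 80 focus-forming units of MSV for 90 min. Medium was then replaced with fresh medium holding graded compound concentrations. After 6 days at 37 °C, transformation was scored microscopically. ED₅₀ is the dose that inhibits transformation by 50%.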

[3] = Ratio of CD50 and ED50 values against inhibition of HIV in MT-4 cells; type: functional, MT4
MT4 [4] = assay: Effective dose required to inhibit HIV-induced cytopathogenicity in human MT-4 cells; type: functional; details: read-out: ED50 (the source's name)
Summary of the method: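 After 5 days at 37 °C, viable cells counted by trypan blue exclusion in a hemacytometer. ED₅₀ is the dose giving 50% protection against HIV-induced cytopathogenicity.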

MT4 [5] = assay: Cytotoxic dose required to reduce MT-4 cell viability by 50%

EC50 [2]	Compound	TD [1]	Ratio [3]	EC50 (MT4 [4])	CD50 (MT4 [5])
19 µM	Nc1nc(N)c2ncn([C@H]3CC[C@@H](CO)O3)c2n1	> 200 µM	115	3.5 µM	404 µM
6.2 µM	[N-]=[N+]=N[C@@H]1C[C@H](N2C=NC3C(=O)N=C(N)N=C32)O[C@@H]1CO (stereo not given in full)	>400 µM	59	2.8 µM	165 µM
